The source made the active and inactive calls. No cut-off for these calls is given here.
Experiments:
A549 [1] = assay: Induction of apoptosis in human A549 cells assessed as viable cells at 50 uM incubated for 24 hrs by annexin V FITC and PI staining based flow cytometry (reference value: 95.7%); type: functional; details: A549, 24 h, read-out: Activity
A549 [2] = assay: Induction of apoptosis in human A549 cells assessed as chromatin shrinkage and apoptotic body formation at higher concentrations incubated for 24 hrs by AO-EB staining based fluorescence microscopy; type: functional, cell-based
Summary of the method: (§1)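 A549 cells were plated at 3 × 10^5/well and cultured 12 h, then exposed to various concentrations for 24 h. Morphology was observed by microscopy. AO-EB stain (1 mg/mL each, in PBS) was applied for 10 min at room temperature in the dark. Harvested cells were stained with PI for 15 min at room temperature in the dark, then washed. Both stains were examined by fluorescence microscopy.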

MRC5 = assay: Cytotoxicity against human MRC5 cells assessed as reduction in cell proliferation incubated for 48 hrs by MTT assay; type: cell-based; details: MRC5, 48 h
Summary of the method: (§2)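 Log-phase cells were plated at 5 × 10^3/well in RPMI-1640 with 10% FBS and cultured 24 h. Compounds were added at graded concentrations (DMSO <0.1%) for 48 h. MTT (5 mg/mL) was added for about 4 h, formazan was dissolved in DMSO and A490 was read. IC50 was calculated from ≥3 independent experiments and reported as mean ± SD. Chrysin served as positive control.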

A549 [3] = assay: Induction of apoptosis in human A549 cells assessed as necrotic cells at 5 uM incubated for 24 hrs by annexin V FITC and PI staining based flow cytometry (reference value: 2.43%); type: functional
A549 [4] = assay: Induction of apoptosis in human A549 cells assessed as upregulation of Cyt c protein expression incubated for 24 hrs by Western blot analysis; type: functional, cell-based
Summary of the method: (§3)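 A549 cells were treated with various concentrations for 24 h and lysed in RIPA buffer with 1 mM PMSF. Protein (20 μg) was resolved on 8-12% SDS-PAGE and transferred to PVDF. Membranes were blocked in 5% milk and probed with primary antibodies overnight at 4 °C, then with anti-rabbit secondary. Bands were quantified by densitometry. Mean ± SD, ≥3 experiments.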

A549 [5] = assay: Induction of apoptosis in human A549 cells assessed as downregulation of 5-Lox protein expression at 10 uM by Western blot analysis; type: functional, cell-based; details: TDE = time-dependent effect
Summary of the method: as §3, with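 “exposed to 10 μM” for “treated with various concentrations”, “different times” for “24 h”, “separated” for “resolved”, “incubated” for “probed”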

A549 [6] = assay: Induction of apoptosis in human A549 cells assessed as downregulation of MDM2 protein expression incubated for 24 hrs by Western blot analysis; type: functional, cell-based; summary of the method: as §3
K562 = assay: Antiproliferative activity against human K562 cells assessed as reduction in cell proliferation incubated for 48 hrs by MTT assay; type: functional, cell-based; details: K562, 48 h; summary of the method: as §2
A549 [7] = assay: Induction of apoptosis in human A549 cells assessed as upregulation of Bax protein expression at 10 uM by Western blot analysis; type: functional, cell-based; details: TDE = time-dependent effect
Summary of the method: as §3, with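 “exposed to 10 μM” for “treated with various concentrations”, “different times” for “24 h”, “separated” for “resolved”, “incubated” for “probed”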

A549 [8] = assay: Induction of apoptosis in human A549 cells assessed as necrotic cells at 25 uM incubated for 24 hrs by annexin V FITC and PI staining based flow cytometry (reference value: 2.43%); type: functional
A549 [9] = assay: Induction of apoptosis in human A549 cells assessed as upregulation of Bax protein expression incubated for 24 hrs by Western blot analysis; type: functional, cell-based; summary of the method: as §3
A549 [10] = assay: Induction of apoptosis in human A549 cells assessed as downregulation of Bcl2 protein expression incubated for 24 hrs by Western blot analysis; type: functional, cell-based; summary of the method: as §3
A549 [11] = assay: Induction of apoptosis in human A549 cells assessed as upregulation of p53 protein expression incubated for 24 hrs by Western blot analysis; type: functional, cell-based; summary of the method: as §3
A549 [12] = assay: Antimigratory activity in human A549 cells assessed as reduction in cell migration incubated for 36 hrs by transwell migration assay; type: functional, cell-based
Summary of the method: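 Cells were suspended at 1 × 10^4/mL in RPMI-1640 with 1% FBS and seeded in the upper chamber. For the invasion assay the upper chamber was coated with Matrigel. The lower chamber held medium with 10% FBS. Compound was given at various concentrations for 36 h. Membranes were methanol-fixed and stained with 0.1% crystal violet. Cells on the lower side were counted relative to control (100%). Mean ± SD, ≥3 experiments.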

A549 [13] = assay: Induction of apoptosis in human A549 cells assessed as upregulation of Cyt c protein expression at 10 uM by Western blot analysis; type: functional, cell-based; details: TDE = time-dependent effect
Summary of the method: as §3, with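 “exposed to 10 μM” for “treated with various concentrations”, “different times” for “24 h”, “separated” for “resolved”, “incubated” for “probed”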

A549 [14] = assay: Induction of apoptosis in human A549 cells assessed as downregulation of MDM2 protein expression at 10 uM by Western blot analysis; type: functional, cell-based; details: TDE = time-dependent effect
Summary of the method: as §3, with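 “exposed to 10 μM” for “treated with various concentrations”, “different times” for “24 h”, “separated” for “resolved”, “incubated” for “probed”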

A549 [15] = assay: Induction of apoptosis in human A549 cells assessed as early apoptotic cells at 5 uM incubated for 24 hrs by annexin V FITC and PI staining based flow cytometry (reference value: 0.53%); type: functional
A549 [16] = assay: Induction of apoptosis in human A549 cells assessed as viable cells at 5 uM incubated for 24 hrs by annexin V FITC and PI staining based flow cytometry (reference value: 95.7%); type: functional; details: A549, 24 h, read-out: Activity
A549 [17] = assay: Antiproliferative activity against human A549 cells assessed as reduction in cell proliferation incubated for 48 hrs by MTT assay; type: functional, cell-based; details: A549, 48 h; summary of the method: as §2
A549 [18] = assay: Induction of apoptosis in human A549 cells assessed as increase in caspase 9 activity at 100 uM incubated for 24 hrs by colorimetry relative to control; type: functional
Summary of the method: (§4)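 A549 cells were plated at 3 × 10^5/well and cultured 12 h, then treated with various concentrations for 24 h. Cells were lysed on ice for 60 min. Lysate containing 200 μg protein was incubated with caspase-3, -8 or -9 colorimetric substrate at 37 °C for 4 h in the dark, and A405 was read. Activation = (treated − blank)/(control − blank). Mean ± SD, ≥3 experiments.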

A549 [19] = assay: Antimigratory activity in human A549 cells assessed as reduction in wound healing incubated for 36 hrs by wound healing assay; type: functional, cell-based
Summary of the method: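 Confluent A549 monolayers, seeded at 1 × 10^5 cells/well, were scratched with a pipette tip. Medium was replaced with medium containing various concentrations and cells were incubated 36 h. Migration area was measured by microscopy and expressed as a percentage of control (control = 100%). Mean ± SD, ≥3 independent experiments.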

A549 [20] = assay: Induction of apoptosis in human A549 cells assessed as increase in caspase 8 activity at 100 uM incubated for 24 hrs by colorimetry relative to control; type: functional; summary of the method: as §4
A549 [21] = assay: Induction of apoptosis in human A549 cells assessed as late apoptotic cells at 25 uM incubated for 24 hrs by annexin V FITC and PI staining based flow cytometry (reference value: 1.32%); type: functional
A549 [22] = assay: Induction of apoptosis in human A549 cells assessed as downregulation of Akt protein expression incubated for 24 hrs by Western blot analysis; type: functional, cell-based; summary of the method: as §3
A549 [23] = assay: Induction of apoptosis in human A549 cells assessed as compromised cell membrane boundaries at 5 to 20 uM incubated for 24 hrs by PI staining based fluorescence microscopy; type: functional; summary of the method: as §1
PC-3 = assay: Antiproliferative activity against human PC3 cells assessed as reduction in cell proliferation incubated for 48 hrs by MTT assay; type: functional, cell-based; details: PC-3, 48 h; summary of the method: as §2
A549 [24] = assay: Induction of apoptosis in human A549 cells assessed as upregulation of p21 protein expression at 10 uM by Western blot analysis; type: functional, cell-based; details: TDE = time-dependent effect
Summary of the method: as §3, with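 “exposed to 10 μM” for “treated with various concentrations”, “different times” for “24 h”, “separated” for “resolved”, “incubated” for “probed”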

IC50 (K562): 4.1 µM | IC50 (A549 [17]): 3.15 µM | IC50 (PC-3): 20.3 µM
Compound: CN1C(=O)C2(C(C#N)=C(N)Oc3cc4oc(-c5ccccc5)cc(=O)c4c(O)c32)c2cc(Br)ccc21 (configuration not stated)
viability at 50 µM (A549 [1]): 59.8% | Activity (A549 [2]): Active | IC50 (MRC5): > 100 µM | Activity (A549 [3]): 0.732% | Activity (A549 [4]): Dose-dependent effect | inhibition (A549 [5]): Tde | inhibition (A549 [6]): Dose-dependent effect | Activity (A549 [7]): Tde | Activity (A549 [8]): 2.97% | Activity (A549 [9]): Dose-dependent effect | inhibition (A549 [10]): Dose-dependent effect | Activity (A549 [11]): Dose-dependent effect | inhibition (A549 [12]): Dose-dependent effect | Activity (A549 [13]): Tde | inhibition (A549 [14]): Tde | Activity (A549 [15]): 6.53% | viability at 5 µM (A549 [16]): 85% | fold change (FC) (A549 [18]): 1.81 | inhibition (A549 [19]): Dose-dependent effect | fold change (FC) (A549 [20]): 2.98 | Activity (A549 [21]): 13.7% | inhibition (A549 [22]): Dose-dependent effect | Activity (A549 [23]): Active | Activity (A549 [24]): Tde
